# Compounds with a hit are over-represented: about 1.4% of the library has one in this group of screens.
# Vif imaging – blocks HIV Vif function. HEK293T cells, Vif self-association by quenched fluorescence, imaging, 24 h. inhibition, % at 7.49 µM. 340,000 tested, 0.35% active. AID 602346; in the data active = inhibition above about 50%, passing the limit was not always enough; inconclusive = no clear call, values can overlap the other calls; inactive = below about 31%
# Casp6 inh – caspase-6 (human) enzyme inhibition. purified caspase-6, Z-VEID-R110 cleavage fluorescence. 350,000 tested, 0.53% active. inhibition, % at 12.5 µM;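 active = mean inhibition across replicates at least about 35%, with every replicate also reaching that limit, limit read from the data; inconclusive = only one of the two criteria met; inactive = neither criterion met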;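 note: 0% = median of neutral control wells and 100% = no fluorescence left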
# Target sequence (P55212 24-179 limits assumed): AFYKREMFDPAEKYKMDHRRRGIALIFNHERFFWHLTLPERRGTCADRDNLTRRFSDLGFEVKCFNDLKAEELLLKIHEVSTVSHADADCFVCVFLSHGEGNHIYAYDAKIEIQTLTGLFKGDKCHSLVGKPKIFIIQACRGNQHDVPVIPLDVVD
# Target sequence (P55212 194-293 limits assumed): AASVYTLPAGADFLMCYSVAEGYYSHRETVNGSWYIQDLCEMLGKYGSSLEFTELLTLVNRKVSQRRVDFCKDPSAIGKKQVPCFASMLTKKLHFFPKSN
# T cell HTS – modulates CD8 T cell binding to vesicles | 2C CD8+ T cell-vesicle binding, flow cytometry; hits give low values | response (vesicle binding), % at 7 µM | 330,000 tested, 0.068% active | AID 2052;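 active = response, share of CD8 T cells binding vesicles, and their 90th percentile fluorescence all below set limits, cut at about 80% in these data, passing the limit was not always enough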;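 note: values below 100% mean blocked vesicle binding to the CD8+ T cells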
#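 Benchmarks: naked versus QL9-loaded vesicles / Assay system: purified 2C TCR transgenic mouse naive CD8+ T cells / Technique: high-throughput flow cytometry with anti-B7-1 and anti-CD8 staining / Timing: Cell–vesicle co-incubation 1.5 h at 37 °C, staining 20 min on ice / Read-out: percent CD8+ FL2 mean versus row control / Probe or stimulus: QL9-loaded Drosophila micro-vesicles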
# Myeloid diff MLP – promotes myeloid progenitor differentiation; AID 624256; calls only at 10 µM; ER-HoxA9 myeloid progenitors, lysozyme-GFP differentiation, flow cytometry; 360,000 tested, 1% active;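 active = normalized GFP-positive differentiation at or above the plate's own cutoff, the solvent-only control mean plus 3 SD; inconclusive = no clear call, values can overlap the other calls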;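 note: cells exposed to compound for four days before flow analysis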
# An asterisk follows results filed as active; i = inactive; ? = inconclusive; / = no result given; + = active, no number.
SMILES,Vif imaging,Casp6 inh,T cell HTS,Myeloid diff MLP
CN(C)c1ccc(/C=C2\C(=N)N3N=C(CC(=O)N4CCCC4)SC3=NC2=O)cc1Br,-1.7,2.9,173.5,i
Oc1ccc(C[C@H]2CN([C@@H](Cc3cccc(O)c3)CN3CCC[C@@H]3CN3C(=S)NC[C@@H]3Cc3ccccc3)C(=S)N2CC2CCCCC2)cc1,9.6,-1.9,/,+
CSCCC(NC(=O)c1ccccc1Br)C(=O)NCC1CCCCC1 (centres undefined),2.9,1.0,356.5,+
Nc1ncnc2c1ncn2C1OC(C(=O)NC2CC2)C(O)C1O (centres undefined),160.0*,-6.8,492.6,i
Cc1ccc(CSc2nnc(-c3cccnc3)n2N)cc1,3.8,/,975.5,i
CC1(C)OC(=O)C(=Cc2ccc(-c3ccc(S(N)(=O)=O)cc3)o2)C(=O)O1,/,53.5*,369.4,i
Cc1cc(NC(=O)CSc2nnc(C)c(=O)[nH]2)no1,68.9*,7.2,764.2,i
CC(C)=C1SC(N2CCCCC2)=NC1=O,6.6,/,483.3,i
O=[N+]([O-])c1ccc(/C=C/C2=NN(c3ccccc3)C(c3ccco3)C2)o1 (centres undefined),i,/,/,+
Cc1ccccc1S(=O)(=O)N1CC(=O)N2[C@H](CO)[C@@H](c3ccc(C#CCC(C)C)cc3)[C@@H]2C1,/,0.9,/,/
CC1=NC(C(F)(F)F)(C(F)(F)F)C2=C(CC(C)(C)CC2=O)N1Cc1ccco1,-5.2,/,493.2,i
CCN=C1S/C(=C\c2ccc(N3CCOCC3)cc2C)C(=O)N1CC,9.1,0.5,296.7,i
O=C(C[C@@H]1C[C@@H]2c3cc(NC(=O)c4cccnc4)ccc3O[C@@H]2[C@H](CO)O1)NCc1ccncc1,/,1.7,/,/
Cc1nnc(NC(=O)CSc2ccc(-c3ccco3)nn2)s1,-2.3,35.4*,375.3,i
Oc1ccc(/C=N/Nc2ccnc3cc(Cl)ccc23)cc1O,-0.2,46.6*,153.7,i
Cc1cccc(-n2c(SCC(=O)N(C)C3CCS(=O)(=O)C3)nc3ccccc3c2=O)c1C (centres undefined),-14.0,0.9,292.4,i
CC(=O)c1cccc(OCC(=O)N(Cc2ccco2)c2c(N)n(Cc3ccccc3)c(=O)[nH]c2=O)c1,7.7,2.6,354.5,+
N#Cc1ccc(CSc2nnc(-c3cccs3)n2-c2ccccc2)cc1,55.1*,/,149.7,i
CN1/C(=C\C(=O)COC(=O)Cn2nnc(-c3ccccc3)n2)C(C)(C)c2ccccc21,-4.1,/,512.6,+
CN1CCN(C(=O)C[C@@H]2CC[C@H]3[C@@H](COC[C@@H](O)CN3C(=O)Nc3ccc(F)cc3)O2)CC1,/,0.2,/,/
O=C(C[C@@H]1CC[C@H]2[C@@H](COC[C@H](O)CN2S(=O)(=O)c2ccccc2)O1)Nc1ccccc1,/,2.8,/,/
CC(=O)c1ccc(NC(=S)NCC(c2ccco2)N2CCCC2)cc1 (centres undefined),5.9,2.6,574.1,+
COCC(=O)N(C)C[C@@H]1Oc2cc(C#Cc3ccccc3)ccc2S(=O)(=O)N([C@@H](C)CO)C[C@H]1C,/,3.5,/,/
COc1ccc(C(=O)C(C)OC(=O)c2nc3nccc(C)n3n2)cc1 (centres undefined),-2.5,91.2*,233.8,?
COc1ccc([C@H]2CN(c3ccc(OC)cc3)C(=O)[C@@H]2CC(=O)Nc2ccc(Br)cc2)cc1,-2.2,1.2,/,+
SMILES,Vif imaging,Casp6 inh,T cell HTS,Myeloid diff MLP
CCOC(=O)C1CCCN(S(=O)(=O)c2ccc3c(c2)N(C)C(=O)CC(=O)N3C)C1 (centres undefined),-1.9,-1.2,280.0,+
NS(=O)(=O)c1ccc(N=Nc2ccc(=O)[nH]c2O)cc1,2.4,70.5*,197.6,i
O=C(CCCCn1ccc(=O)[nH]c1=O)Nc1ccc(O)c(C(=O)O)c1,78.1*,-2.8,/,i
Cc1cc(=O)oc2cc(OCC(=O)NCCc3ccccc3)ccc12,2.7,2.4,182.7,+
CCOC(=O)C1(Cc2ccccc2)CCN(Cc2cnn(C(C)C)c2)CC1,6.2,3.2,111.4,i
CC1(C)CC(=O)C2=C(C1)N(Cc1ccco1)C(=O)NC2(C(F)(F)F)C(F)(F)F,54.3*,/,253.1,i
NNC(=O)c1nc[nH]c1C(=O)Nc1ccccc1[N+](=O)[O-],1.2,-1.3,140.0,i
Cc1ccc(CNC(=O)Cc2csc(Nc3nc(=S)[nH]c4ccccc34)n2)cc1,/,41.0*,106.2,/
CC(=O)Nc1ccc(N(C(=O)Cc2c[nH]c3ccccc23)C(C(=O)NC2CCCCC2)c2ccco2)cc1 (centres undefined),0.2,/,312.2,i
COc1ccc(CN(C)C(=O)C(Cc2ccccc2)NC(=O)c2ccccc2)cc1F (centres undefined),-3.4,-2.4,/,i
CO[C@@H]1CN(C)C(=O)c2ccc(NC(=O)c3ccc(F)cc3)cc2OC[C@H](C)N(C(=O)CN(C)C)C[C@H]1C,/,3.1,/,/
CCOC(=O)N1CCN(C2=C(NS(=O)(=O)c3ccc(Br)cc3)C(=O)c3ccccc3C2=O)CC1,/,4.5,/,i
COc1ccc(-c2ccc(/C=N/NC(=O)c3cccnc3)o2)c([N+](=O)[O-])c1,-0.5,/,/,+
O=c1cc(-c2ccc(Cl)cc2)[nH][nH]1,57.4*,/,155.1,i
C[C@@H]1CCCCO[C@H](CN(C)Cc2ccc3c(c2)OCO3)[C@@H](C)CN([C@H](C)CO)C(=O)c2cc(NC(=O)C3CCCCC3)ccc2O1,/,-2.5,/,/
C[C@H](CO)N1C[C@H](C)[C@@H](CN(C)CC2CCCCC2)Oc2ccc(NS(C)(=O)=O)cc2CC1=O,/,-7.3,/,/
COc1ccc2c(c1)-c1c(sn(-c3ccc(OC)c(OC)c3)c1=S)C(C)(C)N2,/,/,70.3*,i
CC(=O)N1[C@H](C(=O)N2CCc3ccccc3C2)[C@@H](CO)[C@@H]2Cn3c(ccc(-c4cccnc4)c3=O)[C@@H]21,/,-3.3,/,/
CCCN1[C@H](C(=O)N2CCCCC2)[C@@H](CO)[C@@H]2Cn3c(cccc3=O)[C@@H]21,/,2.7,/,/
CNC(=O)NNC(=O)c1csc(-c2ccc(C(F)(F)F)cc2Cl)n1,/,-0.4,313.7,i
O=C(Cc1ccccc1)N1CC(=O)N2[C@H](C1)[C@@H](c1ccc(-c3cccc(F)c3)cc1)[C@@H]2CO,/,-2.0,/,/
O=C1Nc2c(Cl)cccc2C1=O,/,36.8*,/,i
O=[N+]([O-])c1cccc(/C=C/c2ccc3cccc(O)c3n2)c1,-3.1,3.9,292.7,i
O=Cc1cccc(OC(=O)/C=C/c2ccco2)c1,-5.2,87.5*,354.5,i
Cc1occc1C(=O)N/N=C/C1=C(N2CCOCC2)C(=C/c2ccc(Cl)cc2Cl)/CC1,132.8*,-2.0,/,i
SMILES,Vif imaging,Casp6 inh,T cell HTS,Myeloid diff MLP
O=C(c1ccccc1F)N1C[C@@H]2O[C@H](CNS(=O)(=O)c3ccccc3)CC[C@@H]21,/,-0.1,/,/
O=c1c[n+]([O-])c2ccccc2n1OCc1c(F)cccc1F,13.7,/,289.0,+
Cc1ccc(S(=O)(=O)N(C)C[C@@H]2Oc3cc(C#Cc4ccccc4)ccc3S(=O)(=O)N([C@H](C)CO)C[C@@H]2C)cc1,/,0.9,/,/
COc1ccc(NC(=O)c2cccc(S(=O)(=O)N3CCN(C)CC3)c2)c(OC)c1,54.3*,1.0,189.7,i
COc1cc(CNc2ccc3[nH]c(=O)[nH]c3c2)cc(Br)c1OCc1ccc(F)cc1,27.5,-2.4,141.9,+
C[C@H](CO)N1C[C@H](C)[C@H](CN(C)Cc2ccc(Oc3ccccc3)cc2)Oc2ccc(NS(=O)(=O)c3ccccc3)cc2CC1=O,/,51.8*,/,/
